Compounds with a hit are over-represented: about 1.9% of the library has one in this group of screens.
DNA FID counter-1 – counter-screen for HCV NS3 helicase inhibitors: DNA intercalator displacement; DNA fluorescent intercalator displacement, fluorescence; inhibition, % at 7.9 µM; hit rate 0.17% among 290,000;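 also: higher means more ethidium bromide displaced from hairpin DNA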
HCV NS3 hel inh – blocks Hepatitis C virus NS3 helicase unwinding | NS3 helicase DNA unwinding, Cy5 molecular beacon fluorescence | hit rate 0.56% among 290,000 | AID 1800 | inhibition, % at 10.9 µM;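 active = inhibition above the mean of all tested compounds plus 3 SD, set per campaign, cut at about 35% in these data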
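test system = hepatitis C virus NS3 helicase domain fragment enzyme | reagent = annealed dual-labelled DNA beacon duplex, ATP-started | times = 1 h at 25 °C | detection = Cy5 fluorescence, 0 and 60 min reads | read-out basis = percent inhibition from t60/t0 fluorescence ratio | control set = DMSO and thioflavine S | replication = one well per compound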
PP1 counter – counter-screen for PP5 inhibitors: inhibitors of human PP1-alpha. inhibition, % at 6.7 µM. purified PP1alpha, OMFP fluorescence. AID 2235. P62136. hit rate 0.9% among 320,000;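 active = inhibition above the mean inhibition of all tested compounds plus 3 SD, computed separately for each screening campaign, cut at about 15% in these data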
PP5 inh – inhibitors of human protein phosphatase 5 (PP5) | P53041 | purified PP5c, OMFP substrate fluorescence | inhibition, % at 6.7 µM | hit rate 0.18% among 320,000 | AID 1987;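 active = inhibition above the campaign's mean inhibition across all tested compounds plus 3 SD, cut at about 9.5% in these data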
Target sequence (P53041 whole entry, looked up): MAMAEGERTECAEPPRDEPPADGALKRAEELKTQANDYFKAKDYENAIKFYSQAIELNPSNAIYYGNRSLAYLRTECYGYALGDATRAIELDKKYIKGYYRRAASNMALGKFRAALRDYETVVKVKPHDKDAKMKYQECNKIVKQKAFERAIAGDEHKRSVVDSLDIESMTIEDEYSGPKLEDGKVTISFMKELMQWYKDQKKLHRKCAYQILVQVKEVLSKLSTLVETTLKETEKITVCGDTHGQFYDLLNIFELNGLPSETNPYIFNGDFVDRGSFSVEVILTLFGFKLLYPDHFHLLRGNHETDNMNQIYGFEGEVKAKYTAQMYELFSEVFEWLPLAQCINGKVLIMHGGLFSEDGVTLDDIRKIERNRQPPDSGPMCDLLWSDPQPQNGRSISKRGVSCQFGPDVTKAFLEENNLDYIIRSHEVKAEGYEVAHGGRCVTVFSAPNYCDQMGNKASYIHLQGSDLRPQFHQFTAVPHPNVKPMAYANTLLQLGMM
HIF act – HIF pathway transcriptional activation | U2OS HRE-luciferase reporter, luminescence; normalized: DMSO 0%, desferrioxamine 100% | activation, % at 7.5 µM (by protocol) | hit rate 0.32% among 300,000 | AID 1910;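 active = mean activation of at least 10% of the iron chelator positive control signal, with at least half of replicates also reaching 10%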
NS3 helicase cf – confirmation of Hepatitis C virus NS3 helicase inhibitors; shares compounds with HCV NS3 hel inh; NS3 helicase DNA unwinding, Cy5 molecular beacon fluorescence; inhibition, % at 10.9 µM; hit rate 31% among 1,600;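 active = inhibition above the mean of all tested compounds plus 3 SD, cutoff set per campaign, cut at about 36% in these data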
DNA FID counter-2 – counter-screen for HCV NS3 helicase inhibitors: DNA intercalator displacement | DNA fluorescent intercalator displacement, fluorescence | hit rate 4% among 1,600 | shares compounds with HCV NS3 hel inh | inhibition, % at 7.9 µM;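 also: higher means more displacement of ethidium bromide from the DNA hairpin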
FID counter DR – DNA intercalator displacement in dose response | fluorescent intercalator displacement from DNA, fluorescence | AID 2172 | 120 tested, under 10 active | IC50, µM | shares compounds with HCV NS3 hel inh; call rule not given here
A number is an active result; n = inactive; x = no result given. Rule as the data show it, unless noted: active = inhibition above about 37%; inactive = the rest.

SMILES | DNA FID counter-1 | HCV NS3 hel inh | PP1 counter | PP5 inh | HIF act | NS3 helicase cf | DNA FID counter-2 | others
O=C(CSc1nnc(-c2ccc(O)cc2)n1-c1ccccc1)CC(=O)Nc1ccccc1 | n | 37 | n | n | n | n | n
CN(C)c1ccc(-c2nnn(CC(=O)NCc3ccc4c(c3)OCO4)n2)cc1 | n | n | n | n | n | x | x
COc1cccc(C2NC(=O)NC(O)(C(F)(F)F)C2C(=O)c2cccnc2)c1OC (stereo not given) | n | n | n | n | n | x | x
O=C(NCc1ccc(Cl)cc1)C1CCN(C(=O)c2ccco2)CC1 | n | n | n | n | n | x | x
CCOC(=O)N1CCN(C(=O)c2cccn3c(=O)c4cc(Br)ccc4nc23)CC1 | n | n | n | n | n | x | x
Cc1occc1-c1nnc(SCC(=O)N2CCCc3ccccc32)n1Cc1ccco1 | n | 45 | x | x | n | n | n
CCOc1ccc(Nc2nc(-c3cccnc3)cs2)cc1 | n | n | n | n | n | x | x
Cc1ccccc1C(=O)OCC(=O)N(C)c1c(N)n(Cc2ccccc2)c(=O)[nH]c1=O | x | x | n | n | n | x | x
C#CCOCCOCCOCCNc1nc(N2CCN(C(=O)CCCCCCCCCCNC(=O)Cn3cc(C[C@@H](C)O)nn3)CC2)nc(N2CCN(C(=O)CCCCCCCCCCNC(=O)[C@H](CO)n3cc(CCCSC)nn3)CC2)n1 | x | x | n | n | x | x | x
COc1ccc(C(=O)C2CCN(CC(=O)NCc3ccccc3)CC2)cc1 | n | n | n | n | n | x | x
CCCCOc1ccccc1C(=O)NNC(=S)NC(=O)c1ccccc1[N+](=O)[O-] | n | 40 | n | n | n | 51 | n | FID counter DR=n
COc1cc(Br)c(C2C(C#N)=C(N)Oc3n[nH]c(-c4cccnc4)c32)cc1OC (stereo not given) | n | n | n | n | n | x | x
COc1ccc(C(C)=O)cc1CSc1nnnn1-c1ccc(O)cc1 | n | n | n | n | n | x | x
Cc1nnc(SCC2=C(C(=O)O)N3C(=O)C(NC(=O)c4cc(F)c(F)cc4Cl)C3SC2)s1 (stereo not given) | n | 36.2 | n | n | n | n | n
CC(=O)OCC1=C(C(=O)O)N2C(=O)C(NC(=O)Cn3nc(C(F)F)c(Cl)c3C)C2SC1 (stereo not given) | n | 40.3 | n | n | n | n | n
O=C1CC(Nc2ccc(N3CCOCC3)cc2)C(=O)N1C1CCCCC1 (stereo not given) | n | 38 | n | n | n | n | n
O=C(c1ccco1)[C@@H]1[C@@H]2C(=O)N(c3ccc(F)cc3)C(=O)[C@@H]2C2c3ccccc3C=CN21 (stereo not given in full) | n | 43.3 | n | n | n | n | n
CCn1cc(C(=O)O)c(=O)c2cc(F)c(N3CCN(C(=S)NC(=O)c4ccccc4Cl)CC3)cc21 | n | n | n | n | n | x | x
CN1C(=O)C2(NC(=O)c3ccccc3N2C)c2ccccc21 (stereo not given) | n | n | n | n | n | x | x
COc1ccc(/C(O)=C2/C(=O)C(=O)N(c3ccccn3)C2c2ccc(C(C)C)cc2)cc1 (stereo not given) | n | 39 | x | x | n | 85 | n | FID counter DR=n
CCCc1cc(=O)oc2cc(C)cc(OC(C)C(=O)NCC3CCC(C(=O)O)CC3)c12 (stereo not given) | n | 38.2 | n | n | n | n | n
COc1cccc(NC(=O)CN2C(=O)CSc3ccc(S(=O)(=O)N4CCCCC4)cc32)c1 | n | n | n | n | n | x | x
O=C(O)c1ccc(N/N=C/c2ccc(C(F)(F)F)cc2)cc1 | n | 37 | n | n | n | 56 | n
Cc1cc(-c2nnc(SCC(=O)NC3CC3)n2C(C)C)cs1 | n | n | n | n | n | x | x
COc1ccc(OCC(O)CNC(=O)c2sccc2Cl)cc1 (stereo not given) | n | 44 | n | n | n | n | n
SMILES | DNA FID counter-1 | HCV NS3 hel inh | PP1 counter | PP5 inh | HIF act | NS3 helicase cf | DNA FID counter-2 | others
CCN1C/C(=C/c2ccc(N3CCOCC3)cc2)C(=O)/C(=C/c2ccc(N3CCOCC3)cc2)C1 | n | 51 | n | n | n | n | n
O=C(N/N=C/c1ccc(Cl)cc1)c1ccc2c(c1)OCO2 | n | n | n | n | n | x | x
O=C1C(=O)N(c2ccccn2)C(c2ccc(Br)cc2)/C1=C(/O)c1ccc(Br)cc1 (stereo not given) | n | 73 | x | x | n | 85 | n
Cn1nc(C(=O)NCCc2ccc(S(N)(=O)=O)cc2)c2ccccc2c1=O | n | n | n | n | n | x | x
COc1cc(/C=N/NC(=O)/C(=C\c2ccc([N+](=O)[O-])cc2)NC(=O)c2ccccc2)cc(OC)c1O | n | n | n | n | n | x | x
Cc1cc2c(n1-c1ccc(C(=O)O)cc1)CCCCC2 | n | 54 | x | x | n | 71 | n
Cc1ccc(C)c(NC(=O)c2cc(C)nc3ccccc23)c1 | n | 54.8 | n | n | n | n | n
Cc1ccccc1NC(=O)CCC(=O)N/N=C/c1cccnc1 | n | n | n | n | n | x | x
COc1ccccc1-c1cc(C(F)(F)F)nc(S(=O)(=O)CCCC(=O)O)n1 | n | n | n | n | n | x | x
CCCOc1ccc(C(C)=O)cc1CC(C(N)=O)C(N)=O | n | n | n | n | n | x | x
CCCCn1c(NS(=O)(=O)c2ccc(C)cc2)c(S(=O)(=O)c2ccccc2)c2nc3ccccc3nc21 | n | 38 | n | n | n | 72 | n | FID counter DR=n
c1ccc(-c2ncnc3cc4n(c23)CCC4)cc1 | n | n | n | n | n | x | x
N#C/C(=C/c1ccc(-c2cc(C(=O)O)cc(C(=O)O)c2)o1)c1nc2ccccc2s1 | n | 36 | n | n | n | 82 | n
CCN(CC)CC(=O)Nc1ccc(-c2nc3cc(NC(=O)CN(CC)CC)ccc3o2)cc1 | n | n | n | n | n | x | x
Cc1ccc(N(C(=O)Cc2cccs2)C(C(=O)NC2CCCCC2)c2ccccn2)cc1C (stereo not given) | n | n | n | n | n | x | x
O=C(NNc1cc(N2CCOCC2)nc(N2CCOCC2)n1)c1ccc(Cl)c(Cl)c1 | n | n | n | n | n | x | x
O=C(Nc1ccccc1-c1nc2ccccc2s1)C1=COCCO1 | n | n | n | n | n | x | x
OCCC1CN(CCCc2ccccc2)CCN1Cc1ccc(F)cc1 (stereo not given) | n | n | n | n | n | x | x
CSCCC(NC(=O)c1ccc([N+](=O)[O-])cc1Cl)C(=O)OCC(=O)NC1CCCC(C)C1C (stereo not given) | n | n | n | n | n | x | x
O=C(O)CCNc1cc(N2CCN(C(=O)c3ccco3)CC2)c2noc3c2c1C(=O)c1ccccc1-3 | n | 56.9 | n | n | n | 76.3 | n
O=C(NC(=S)NC1CCSC1=O)c1ccc([N+](=O)[O-])cc1 (stereo not given) | n | 43 | n | n | n | n | n
C(=C\c1ccccc1)/C=N/Nc1ccc2nncn2n1 | n | 44.2 | n | n | n | n | n
Cc1cccc(NC(=O)/C=C/c2cccs2)n1 | n | 67 | n | n | n | n | n
O=C(O)C(Cc1ccccc1)Nc1ccc([N+](=O)[O-])cc1[N+](=O)[O-] (stereo not given) | n | 38 | n | n | n | n | n
Cc1cc(SCC(=O)OCC(=O)N(CCC#N)c2ccccc2)nc2ccccc12 | x | x | n | n | n | x | x
Cn1cccc1Cc1nnc(SCC(=O)NCc2ccco2)n1-c1ccc(F)cc1 | n | 39 | n | n | n | n | n
Cc1ccc(C=Nc2ccc(N(C)C)cc2)o1 | n | 39 | n | n | n | n | n
